The source made the active and inactive calls. No cut-off for these calls is given here.
How the values were obtained:
A498 [1] = assay: Cell cycle arrest in human A498 cells assessed as accumulation at sub-G1 phase at 0.5 uM after 24 hrs by propidium iodide staining-based flow cytometry (reference value: 0.10 +/- 0.07%); type: functional
A498 [2] = assay: Induction of apoptosis in human A498 cells assessed as late apoptotic cells at 0.5 uM after 12 hrs by AnnexinV/FITC-propidium iodide staining-based flow cytometry (reference value: 9.6%); type: functional
How it was run: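 Flow cytometry with annexin V-FITC/PI double labeling of A498 cells treated for 12, 24, 36 or 48 h; untreated cells served as the 0 h control. Stained in binding buffer for 15 min at room temperature in the dark, with more binding buffer added just before analysis. Annexin V+/PI− (Q4) counted as early apoptotic and annexin V+/PI+ (Q2) as late apoptotic.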

A498 [3] = assay: Induction of apoptosis in human A498 cells assessed as early apoptotic cells at 0.5 uM after 12 hrs by AnnexinV/FITC-propidium iodide staining-based flow cytometry (reference value: 3.9%); type: functional
A498 [4] = assay: Cytotoxicity against human A498 cells assessed as cell shrinkage at 0.5 uM after 24 hrs by phase contrast microscopy; type: functional, cell-based
How it was run: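 A498 cells were plated at 5 × 10⁵ per well and exposed to 0.5 µM for 24 h. Cell rounding and shrinkage were scored by microscopy against untreated control cells.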

A498 [5] = assay: Cytotoxicity against human A498 cells assessed as reduction in cell viability at 0.5 uM after 48 hrs by MTT assay relative to control; type: functional
A498 [6] = assay: Cytotoxicity against human A498 cells assessed as reduction in cell viability at 0.1 uM after 48 hrs by MTT assay relative to control; type: functional
A498 [7] = assay: Cytotoxicity against human A498 cells assessed as reduction in cell viability at 0.25 uM after 48 hrs by MTT assay relative to control; type: functional
MDA-MB-468 = assay: Cytotoxicity against human MDA-MB-468 cells after 48 hrs by sulforhodamine B assay; type: functional; conditions: MDA-MB-468, 48 h
T47D = assay: Cytotoxicity against human T47D cells after 48 hrs by sulforhodamine B assay; type: functional
MDA-MB-231 = assay: Cytotoxicity against human MDA-MB-231 cells after 48 hrs by sulforhodamine B assay; type: functional; conditions: MDA-MB-231, 48 h
PC-3 = assay: Cytotoxicity against human PC3 cells after 48 hrs by sulforhodamine B assay; type: functional; conditions: PC-3, 48 h
OVCAR-8 = assay: Cytotoxicity against human OVCAR8 cells after 48 hrs by sulforhodamine B assay; type: functional; conditions: OVCAR-8, 48 h
IGROV-1 = assay: Cytotoxicity against human IGROV1 cells after 48 hrs by sulforhodamine B assay; type: functional; conditions: IGROV-1, 48 h
UACC-62 = assay: Cytotoxicity against human UACC62 cells after 48 hrs by sulforhodamine B assay; type: functional; conditions: UACC-62, 48 h
SK-MEL-28 = assay: Cytotoxicity against human SK-MEL-28 cells after 48 hrs by sulforhodamine B assay; type: functional; conditions: SK-MEL-28, 48 h
SK-MEL-2 = assay: Cytotoxicity against human SK-MEL-2 cells after 48 hrs by sulforhodamine B assay; type: functional; conditions: SK-MEL-2, 48 h
KM12 = assay: Cytotoxicity against human KM12 cells after 48 hrs by sulforhodamine B assay; type: functional; conditions: KM12, 48 h
HCT-15 = assay: Cytotoxicity against human HCT15 cells after 48 hrs by sulforhodamine B assay; type: functional; conditions: HCT-15, 48 h
NCI-H522 = assay: Cytotoxicity against human NCI-H522 cells after 48 hrs by sulforhodamine B assay; type: functional; conditions: NCI-H522, 48 h
NCI-H226 = assay: Cytotoxicity against human NCI-H226 cells after 48 hrs by sulforhodamine B assay; type: functional; conditions: NCI-H226, 48 h
MOLT-4 = assay: Cytotoxicity against human MOLT4 cells after 48 hrs by sulforhodamine B assay; type: functional; conditions: MOLT-4, 48 h
A498 [8] = assay: Cell cycle arrest in human A498 cells assessed as accumulation at G2/M phase at 0.5 uM after 36 hrs by propidium iodide staining-based flow cytometry (reference value: 5.39 +/- 0.01%); type: functional
A498 [9] = assay: Cell cycle arrest in human A498 cells assessed as accumulation at S phase at 0.5 uM after 48 hrs by propidium iodide staining-based flow cytometry (reference value: 15.92 +/- 0.03%); type: functional
A498 [10] = assay: Cell cycle arrest in human A498 cells assessed as accumulation at S phase at 0.5 uM after 36 hrs by propidium iodide staining-based flow cytometry (reference value: 15.92 +/- 0.03%); type: functional
A498 [11] = assay: Cell cycle arrest in human A498 cells assessed as accumulation at S phase at 0.5 uM after 24 hrs by propidium iodide staining-based flow cytometry (reference value: 15.92 +/- 0.03%); type: functional
A498 [12] = assay: Cell cycle arrest in human A498 cells assessed as accumulation at G0/G1 phase at 0.5 uM after 36 hrs by propidium iodide staining-based flow cytometry (reference value: 78.70 +/- 0.02%); type: functional
A498 [13] = assay: Ratio of YC-1 IC50 to compound IC50 for human A498 cells after 48 hrs by MTT assay; type: functional
A498 [14] = assay: Cytotoxicity against human A498 cells after 48 hrs by MTT assay; type: functional, cell-based
COLO 205 = assay: Cytotoxicity against human COLO205 cells after 48 hrs by MTT assay; type: functional, cell-based; conditions: COLO 205, 48 h
How it was run: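 Cells were treated with a range of concentrations for 48 h. Viability was read by MTT: formazan was dissolved in DMSO and absorbance read at 570 nm. Untreated or 0.1% DMSO cells served as control. Data are mean from three independent experiments. HL-60, H460 and COLO 205 were kept in RPMI-1640 with 10% FBS and penicillin/streptomycin.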

[15] = Cytotoxicity against human Hep3B cells after 48 hrs by MTT assay; type: functional, cell-based, Hep 3B2
[16] = read-out: pLC50 (the source's name) (converted)

## OCc1ccc(Cn2c3ccccc3c3oc(CO)cc32)o1
A498 [1]
  Activity: 0.91%
A498 [2]
  Activity: 10%
A498 [3]
  Activity: 5%
A498 [4]
  Activity: Active
A498 [5]
  Activity: 37.5%
A498 [6]
  Activity: 82.8%
A498 [7]
  Activity: 39.5%
MDA-MB-468
  GI50: 0.17 µM
MDA-MB-468; read-out: pTGI (converted)
  TGI: 0.562 µM
T47D
  GI50: 1.62 µM
T47D; [16]
  CC50: > 100 µM
T47D; read-out: pTGI
  TGI: > 100 µM
MDA-MB-231
  GI50: 74.1 µM
MDA-MB-231; [16]
  CC50: > 100 µM
MDA-MB-231; read-out: pTGI
  TGI: > 100 µM
PC-3
  GI50: 55 µM
PC-3; [16]
  CC50: > 100 µM
PC-3; read-out: pTGI
  TGI: > 100 µM
OVCAR-8
  GI50: > 100 µM
OVCAR-8; [16]
  CC50: > 100 µM
OVCAR-8; read-out: pTGI
  TGI: > 100 µM
IGROV-1
  GI50: 4.68 µM
IGROV-1; [16]
  CC50: > 100 µM
IGROV-1; read-out: pTGI
  TGI: > 100 µM
UACC-62
  GI50: 3.24 µM
UACC-62; [16]
  CC50: > 100 µM
UACC-62; read-out: pTGI
  TGI: > 100 µM
SK-MEL-28
  GI50: > 100 µM
SK-MEL-28; [16]
  CC50: > 100 µM
SK-MEL-28; read-out: pTGI
  TGI: > 100 µM
SK-MEL-2
  GI50: > 100 µM
SK-MEL-2; [16]
  CC50: > 100 µM
SK-MEL-2; read-out: pTGI
  TGI: > 100 µM
KM12
  GI50: > 100 µM
KM12; [16]
  CC50: > 100 µM
KM12; read-out: pTGI
  TGI: > 100 µM
HCT-15
  GI50: 87.1 µM
HCT-15; [16]
  CC50: > 100 µM
HCT-15; read-out: pTGI
  TGI: > 100 µM
NCI-H522
  GI50: 39.8 µM
NCI-H522; [16]
  CC50: > 100 µM
NCI-H522; read-out: pTGI
  TGI: > 100 µM
NCI-H226
  GI50: 0.224 µM
NCI-H226; read-out: pTGI (converted)
  TGI: 0.55 µM
MOLT-4
  GI50: 77.6 µM
MOLT-4; [16]
  CC50: > 100 µM
MOLT-4; read-out: pTGI
  TGI: > 100 µM
A498 [8]
  Activity: 15.98%
A498 [9]
  Activity: 10.64%
A498 [10]
  Activity: 14.33%
A498 [11]
  Activity: 15.98%
A498 [12]
  Activity: 69.69%
A498 [13]
  Ratio IC50: 1.5
A498 [14]
  Activity: Dose-dependent effect
A498 [14]; A498, 48 h
  IC50: 0.21 µM
COLO 205
  IC50: 31.1 µM
[15]
  IC50: > 50 µM

Reference: ChEMBL document CHEMBL2412970, “Synthesis and anticancer activity of 2,4-disubstituted furo[3,2-b]indole derivatives” (Eur J Med Chem, 2013)
